Assay results collected from several papers.
FLT3 D835Y: Receptor-type tyrosine-protein kinase FLT3 (FLT3, Homo sapiens, UniProt P36888, D835Y)
FLT3 K663Q: Receptor-type tyrosine-protein kinase FLT3 (FLT3, Homo sapiens, UniProt P36888, K663Q)
FLT3 N841I: Receptor-type tyrosine-protein kinase FLT3 (FLT3, Homo sapiens, UniProt P36888, N841I)
FLT3: Receptor-type tyrosine-protein kinase FLT3 (FLT3, Homo sapiens, UniProt P36888)

Compound	target	test	conditions	measurement	value
C[C@H]1CC[C@H](n2c3cnccc3c3cnc(Nc4ccc5c(n4)CCN(C(=O)CO)C5)nc32)CC1	FLT3 D835Y	cell-free assay	1 µM	remaining signal	1%
C1=C/COCc2cc(ccc2OCCN2CCCC2)Nc2nccc(n2)-c2cccc(c2)COC/1	FLT3 K663Q	binding	0.1 µM	remaining binding	11%
Cc1ccc(NC(=O)c2ccnc(C(F)(F)F)c2)cc1-c1cc(OCCO)nc(N2CCOCC2)c1	FLT3 N841I	binding	1 µM	remaining binding	82%
CC#CC(=O)N1CCC[C@H]1c1nc(-c2ccc(C(=O)Nc3ccccn3)cc2)c2c(N)nccn12	FLT3 N841I	enzyme activity, inhibitor	1 µM	inhibition	18%
Cc1n[nH]c2ccc3nc(-c4ccc(C(=O)NCCN(C)C)cc4F)c4c(c3c12)CCCC4	FLT3	enzyme activity, inhibitor, radiometric	0.5 µM	remaining activity	22%
COc1ccc2oc(-c3ccc4nc(N)oc4c3)c/c(=N\c3ccccc3NC(=O)CCN)c2c1	FLT3	binding	1 µM	remaining binding	108%
C=CC(=O)N1CCC([C@@H]2CCNc3c(C(N)=O)c(-c4ccc(Oc5ccccc5)cc4)nn32)CC1	FLT3 D835Y	enzyme activity, inhibitor	1 µM	inhibition	81%
C[C@]1(O)CCCN(c2nc(Nc3ccc(S(=O)(=O)N[C@H]4CC[C@H](CN5CCN(c6ccc(C7CCC(=O)NC7=O)cc6F)CC5)CC4)cc3Cl)ncc2C(F)(F)F)C1 (some centres unmarked)	FLT3 N841I	binding, competition with immobilised ligand	1 µM	remaining binding	68%
C#Cc1cc(-c2cc(Nc3nc(N[C@@H](C)c4ccc(F)cn4)ncc3Cl)n[nH]2)ccc1C=O	FLT3 D835Y	enzyme activity, inhibitor	0.2 µM	inhibition	98.5%
COc1ccc2[nH]c3c4[nH]c5ccc(OC)cc5c4c4c(c3c2c1)C(=O)NC4=O	Receptor-type tyrosine-protein kinase FLT3 (FLT3, Homo sapiens, UniProt P36888, D835V)	binding	1 µM	remaining binding	4%
O=C1C=C(Nc2ccc(OCc3cn(Cc4ccc(Cl)c(Cl)c4)nn3)cc2)C(=O)c2ccccc21	FLT3	enzyme activity, inhibitor, radiometric	10 µM	inhibition	-21%
CCCCC(=O)Nc1ccc(-c2ccc3ncn(CCC)c(=O)c3c2)cn1	FLT3 K663Q	binding, competition with immobilised ligand	0.5 µM	remaining binding	96%
CN1CCN(C(=O)c2ccc(NC(=O)Nc3ccc(N(C)c4ccnc(Nc5ccc(CS(C)(=O)=O)cc5)n4)cc3)cc2)CC1	FLT3 K663Q	binding	1 µM	remaining binding	0%
C[C@]1(O)CCCN(c2nc(Nc3ccc(S(=O)(=O)N[C@H]4CC[C@H](CN5CCN(c6ccc(C7CCC(=O)NC7=O)cc6F)CC5)CC4)cc3F)ncc2C(F)(F)F)C1 (some centres unmarked)	FLT3 N841I	binding, competition with immobilised ligand	1 µM	remaining binding	72%
